Screening data (PubChem)
MC4R antag cAMP: MC4R antagonists of cAMP signaling, primary screen, cell-based, TR-FRET, antagonist arm of biased-ligand search; Melanocortin receptor 4 (Homo sapiens), P32245; MC4R-expressing cells, MTII-stimulated cAMP, LANCE TR-FRET; inhibition, % at 6.5 µM; actives 0.48% (n = 360,000); AID 540295, 2011;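 active means inhibition above its plate's cutoff, the mean of tested wells on that plate plus 3 SD, cut at about 29% in these data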
Target sequence (P32245 whole entry, looked up): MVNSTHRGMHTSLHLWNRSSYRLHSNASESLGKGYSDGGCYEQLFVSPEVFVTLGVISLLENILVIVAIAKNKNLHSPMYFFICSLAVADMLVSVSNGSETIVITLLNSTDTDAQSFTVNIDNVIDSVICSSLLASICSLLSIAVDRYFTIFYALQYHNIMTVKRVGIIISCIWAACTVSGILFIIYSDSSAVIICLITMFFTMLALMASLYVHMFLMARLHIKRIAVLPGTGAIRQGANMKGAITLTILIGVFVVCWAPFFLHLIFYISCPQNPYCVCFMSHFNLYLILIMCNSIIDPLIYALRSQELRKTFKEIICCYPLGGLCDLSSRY
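Assay system: human MC4R-expressing U2OS cells; reagent: Melanotan II stimulation of cells; dosing: 6.5 µM single dose; timing: compound 30 min, challenge 1 h, detection 1 h; signal: TR-FRET cAMP assay; replicates: one well per compound, no replicates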
Exocytosis inh: LAMP-1 surface exposure blockers, TALL-104 cells – cell-based, flow cytometry, MLPCN library, primary screen; TALL-104 LAMP-1 surface exposure; cells stimulated with thapsigargin and PMA; inhibition, % at 10 µM; actives 0.66% (n = 360,000); AID 651702, 2012;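 active means inhibition above about 55%, limit read from the data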
iPSC survival up: enhancers of single-cell hiPSC survival, primary screen, ATPlite luminescence; 100% = ROCK inhibitor wells, 0% = DMSO; survival enhancement, % at 20 µM; actives 0.044% (n = 360,000); AID 602274, 2012; in the data active means survival enhancement above about 18%;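 further: cells exposed to compounds for 16 hours before the ATP read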
ABCB6 inh 2: ABCB6 transporter inhibitors, primary screen, K562-ABCB6 cells, flow cytometry, MLPCN library | AID 602162, 2011 | K562-ABCB6 porphyrin accumulation, 1 h; stronger effect = lower value | actives 0.19% (n = 360,000) | fluorescence ratio to DMSO, % at 10 µM;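 active means fluorescence ratio to DMSO below 75%, the collection mean minus 3 SD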;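 further: signal is porphyrin accumulated inside mitochondria; lower ratio means ABCB6 inhibition with less porphyrin fluorescence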
Tb MetRS inh: T. brucei MetRS inhibitors, primary screen, biochemical, luminescence. inhibition, % at 11.9 µM. actives 0.4% (n = 360,000). purified T. brucei MetRS, ATP depletion, Kinase-Glo luminescence. AID 624268, 2012. methionyl-tRNA synthetase (Trypanosoma brucei brucei);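 active means inhibition above a per-plate cutoff of the control wells' mean inhibition plus 3 SD, cut at about 5.5% in these data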
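Material: parasite MetRS enzyme / Replication: singlicate, one well per compound / Signal: luminescence of leftover ATP / Schedule: 2 h aminoacylation at 25 °C after 15 min preincubation / Medium: HEPES-MgCl2-KCl buffer plus DTT, spermine, BSA, pyrophosphatase / Doses: 11.9 µM single point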
MC4R barr agon: MC4R agonists recruiting beta-arrestin, primary screen, cell-based, luminescence, agonist arm of biased-ligand search; AID 540308, 2011; activation, % at 8.9 µM; Melanocortin receptor 4 (Homo sapiens), P32245; actives 0.98% (n = 360,000); U2OS MC4R beta-arrestin complementation; percent of melanotan II response, DMSO zero;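 active means activation above a per-plate cutoff, the mean activation of sample wells on that plate plus 3 SD, cut at about 8% in these data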
Exocytosis CP01: inhibitors of lytic granule exocytosis, confirmation, TALL-104 cells, flow cytometry, Cherry Pick01. inhibition, % at 10 µM. AID 651954, 2012. LAMP-1 externalization; stimulated with PMA plus thapsigargin. actives 11% (n = 1,500). shares compounds with Exocytosis inh; in the data active means inhibition above about 60%
Numbers stand for hits. This is a sample that favours compounds with a hit; in the whole collection about 2.6% have one here.

What do the screens show for `COc1ccc2nc3c(c(-c4ccccc4)c2c1)CCC3`?
MC4R antag cAMP: inactive; Exocytosis inh: 66; iPSC survival up: inactive; ABCB6 inh 2: inactive; Tb MetRS inh: inactive; MC4R barr agon: inactive; Exocytosis CP01: inactive

Results for CCN(C(=O)CCN1C(=O)/C(=C/c2ccccc2)SC1=S)C1CCS(=O)(=O)C1 (centres undefined) ?
MC4R antag cAMP: inactive; Exocytosis inh: inactive; iPSC survival up: inactive; ABCB6 inh 2: inactive; Tb MetRS inh: inactive; MC4R barr agon: inactive

What do the screens show for `COc1cccc(CN2C(=O)C(C)N(C(=O)c3c(F)cccc3F)c3ccccc32)c1` (centres undefined)?
MC4R antag cAMP: inactive; Exocytosis inh: 56; iPSC survival up: inactive; ABCB6 inh 2: inactive; Tb MetRS inh: inactive; MC4R barr agon: inactive; Exocytosis CP01: inactive

What do the screens show for `CCOCCCNC(=S)N1CCCN(c2nc3c(C)c(C)ccc3cc2C#N)CC1`?
MC4R antag cAMP: inactive; Exocytosis inh: 91; iPSC survival up: inactive; ABCB6 inh 2: inactive; Tb MetRS inh: inactive; MC4R barr agon: inactive; Exocytosis CP01: 79

What do the screens show for `COC(=O)c1c(NC(=O)c2ccccc2OC)sc(C(=O)N2CCOCC2)c1C`?
MC4R antag cAMP: inactive; Exocytosis inh: 68; iPSC survival up: inactive; ABCB6 inh 2: inactive; Tb MetRS inh: inactive; MC4R barr agon: inactive; Exocytosis CP01: inactive

Results for CC(C)c1ccc(NC(=S)N2CCN(S(=O)(=O)c3ccccc3)CC2)cc1 ?
MC4R antag cAMP: inactive; Exocytosis inh: 65; iPSC survival up: inactive; ABCB6 inh 2: inactive; Tb MetRS inh: inactive; MC4R barr agon: inactive; Exocytosis CP01: inactive

How did CCc1cnc(Nc2nc(C(N)Cc3ccc(Cl)cc3)cs2)nc1 (centres undefined) do in these assays?
MC4R antag cAMP: inactive; Exocytosis inh: inactive; iPSC survival up: inactive; ABCB6 inh 2: inactive; Tb MetRS inh: inactive; MC4R barr agon: inactive

What do the screens show for `COc1ccc(CNC(=O)C2CCCN(S(=O)(=O)c3ccc(Br)s3)C2)cc1` (centres undefined)?
MC4R antag cAMP: inactive; Exocytosis inh: 69; iPSC survival up: inactive; ABCB6 inh 2: inactive; Tb MetRS inh: inactive; MC4R barr agon: inactive; Exocytosis CP01: inactive

How did COc1cc(C(C)=O)ccc1OCCN1CCC(Cc2ccccc2)CC1 do in these assays?
MC4R antag cAMP: inactive; Exocytosis inh: 56; iPSC survival up: inactive; ABCB6 inh 2: inactive; Tb MetRS inh: inactive; MC4R barr agon: inactive; Exocytosis CP01: inactive

Results for O=C(NCc1cccnc1)c1ccc(-c2cc3ccccc3oc2=O)cc1 ?
MC4R antag cAMP: inactive; Exocytosis inh: inactive; iPSC survival up: inactive; ABCB6 inh 2: inactive; Tb MetRS inh: inactive; MC4R barr agon: inactive

What do the screens show for `Cc1onc(-c2ccccc2Cl)c1C(=O)N1CCC(Cc2ccccc2)CC1`?
MC4R antag cAMP: inactive; Exocytosis inh: 84; iPSC survival up: inactive; ABCB6 inh 2: inactive; Tb MetRS inh: inactive; MC4R barr agon: inactive; Exocytosis CP01: inactive

What do the screens show for `COc1cc(C(=O)OCc2cc(=O)oc3c(C)c(C)ccc23)ccc1OC(F)F`?
MC4R antag cAMP: inactive; Exocytosis inh: inactive; iPSC survival up: inactive; ABCB6 inh 2: inactive; Tb MetRS inh: inactive; MC4R barr agon: inactive

What do the screens show for `COc1ccc(OC)c(CNC(=O)CCn2c(=O)c3cccn3c3ccc(F)cc32)c1`?
MC4R antag cAMP: inactive; Exocytosis inh: inactive; iPSC survival up: inactive; ABCB6 inh 2: inactive; Tb MetRS inh: inactive; MC4R barr agon: inactive

How did Cc1ccc(NC(=O)CCNC(=O)c2ccc([N+](=O)[O-])cc2)cc1C do in these assays?
MC4R antag cAMP: inactive; Exocytosis inh: inactive; iPSC survival up: inactive; ABCB6 inh 2: inactive; Tb MetRS inh: inactive; MC4R barr agon: inactive

Results for COc1ccc(C2CCCN2CC(O)COc2ccccc2C(C)C)cc1 (centres undefined) ?
MC4R antag cAMP: inactive; Exocytosis inh: 63; iPSC survival up: inactive; ABCB6 inh 2: inactive; Tb MetRS inh: inactive; MC4R barr agon: inactive; Exocytosis CP01: inactive

Results for CC(C)N1CCc2c(sc(NC(=O)c3nc4ccccc4s3)c2C(N)=O)C1 ?
MC4R antag cAMP: inactive; Exocytosis inh: inactive; iPSC survival up: inactive; ABCB6 inh 2: inactive; Tb MetRS inh: inactive; MC4R barr agon: inactive

Results for O=C(NCc1ccccc1Cl)C1CCC(CNc2nc(=S)[nH]c3ccccc23)CC1 (centres undefined) ?
MC4R antag cAMP: inactive; Exocytosis inh: inactive; iPSC survival up: inactive; ABCB6 inh 2: inactive; Tb MetRS inh: inactive; MC4R barr agon: inactive

Results for Cc1ccc(S(=O)(=O)N2CCC(=O)N([C@H](COCc3ccc(C(F)(F)F)cc3)C(C)C)CC2)cc1 ?
Exocytosis inh: inactive; iPSC survival up: inactive; ABCB6 inh 2: inactive; Tb MetRS inh: inactive

Results for CSC1=NC=C(C#N)C2=NC(c3c(Cl)cccc3Cl)NN12 (centres undefined) ?
Exocytosis inh: inactive; iPSC survival up: inactive; ABCB6 inh 2: inactive; Tb MetRS inh: inactive

What do the screens show for `Cc1ccc(NC(=O)c2cc(-c3ccc(C)o3)nc3ccccc23)cc1`?
MC4R antag cAMP: inactive; Exocytosis inh: 84; iPSC survival up: inactive; ABCB6 inh 2: inactive; Tb MetRS inh: inactive; MC4R barr agon: inactive; Exocytosis CP01: inactive

What do the screens show for `Cc1ccc(C)c(N2CCN(C(=O)c3ccc(CS(=O)Cc4cccc(Cl)c4)o3)CC2)c1` (centres undefined)?
MC4R antag cAMP: inactive; Exocytosis inh: 58; iPSC survival up: inactive; ABCB6 inh 2: inactive; Tb MetRS inh: inactive; MC4R barr agon: inactive; Exocytosis CP01: inactive

Results for Clc1ccc(CNC2CCN(Cc3ccccc3)CC2)cc1 ?
MC4R antag cAMP: inactive; Exocytosis inh: 67; iPSC survival up: inactive; ABCB6 inh 2: inactive; Tb MetRS inh: inactive; MC4R barr agon: inactive; Exocytosis CP01: inactive

How did Cc1ccc2[nH]c3c(c2c1)CCCC3NC(=O)CCl (centres undefined) do in these assays?
MC4R antag cAMP: inactive; Exocytosis inh: inactive; iPSC survival up: inactive; ABCB6 inh 2: inactive; Tb MetRS inh: inactive; MC4R barr agon: inactive

How did Cc1ccc(CN2C(=O)c3ccccc3NC2c2cc(Br)ccc2O)cc1 (centres undefined) do in these assays?
MC4R antag cAMP: inactive; Exocytosis inh: 74; iPSC survival up: inactive; ABCB6 inh 2: inactive; Tb MetRS inh: inactive; MC4R barr agon: inactive; Exocytosis CP01: inactive

Results for CCOc1ccc2nc(NCCNC(=O)Nc3cccc(C)c3)c(C#N)cc2c1 ?
MC4R antag cAMP: inactive; Exocytosis inh: inactive; iPSC survival up: inactive; ABCB6 inh 2: inactive; Tb MetRS inh: inactive; MC4R barr agon: inactive
